Measurements taken from the RNAGym collection of RNA variant scans (doi:10.1038/s41586-018-0170-7).

B1: tRNA (parent)
chain: GUUCCGUUGGCGUAAUGGUAACGCGUCUCCCUCCUAAGGAGAAGACUGCGGGUUCGAGUCCCGUACGGAACG

Variants of: B1
Assay: yeast fitness, log relative to wild type (ln ratio); higher = fitter; tRNA-Arg(CCU), competitive growth, 37 C, 1 M NaCl
In short: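 For each genotype, fitness is defined as the natural log of its generation number over the wild type's. The tRNA-Arg(CCU) variant library was on a HIS3 centromeric plasmid in BY4742 with the chromosomal gene removed, and pools were first grown 4 generations in SC-HIS at 30 °C and then ~6.5 generations (~26.5 h) in SC-HIS 1M NaCl at 37 °C. Generations were calculated from OD-scaled log2 output/input frequency, weighted by inverse variance across replicates, using counts from 125 bp paired-end Illumina sequencing.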

First: ACUCCUUUGGCGUAAUGGUAACGCGUCUCCCUCCUAAGGAGAAGACUGCGGGUUCGAGUCCCGUAAGGAUUG [G1A U2C G6U C66A A70U C71U]
Second: GCUCCAUUGGCGUAAUGGUAACGCGUUUCCCUCCUAAGGAGAAGAUUGCGGGUUCGAGUCCCGUACGGAGUG [U2C G6A C27U C46U A70G C71U]
The “yeast fitness (ln)” value of the first is higher: -0.16 for the first, -0.239 for the second.

Compared with GCUCCUUUGGCGUAAUGGUAACGCGUUUCCCUCCUAAGGAGACGAUUGCGGGUUCGAGUCCCGUAAGGAGCG [U2C G6U C27U A43C C46U C66A A70G], GCUCCUUUGGCGUAAUGGUAACGCGUUUCCCUCCUAAGGAGACGAUUGCGGGUUCGAGUCCCGUAAGGAUCG [U2C G6U C27U A43C C46U C66A A70U] is lower in “yeast fitness (ln)” value: -0.0237 for the first, -0.0786 for the second.

Compared with GGUCCUUUGGCGUAAUGGUAACGCGUUUCCCUCCUAAGGAGAAGACUGCGGGUUCGAGUCCCGUACGGGUUG [U2G G6U C27U A69G A70U C71U], AUUCCUUUGGCGUAAUGGUAACGCGUUUCCCUCCUAAGGAGACGAUUGCGGGUUCGAGUCCCGUAAGGAUUG [G1A G6U C27U A43C C46U C66A A70U C71U] is higher in “yeast fitness (ln)” value: -0.515 for the first, -0.325 for the second.

First: AGUCCGUUGGCGUAAUGGUAACGCGUCUCCCUCCUAAGGAGACGACUGCGGGUUCGAGUCCCGUAUGGAACG [G1A U2G A43C C66U]
Second: ACUCCAUUGGCGUAAUGGUAACGCGUCUCCCUCCUAAGGAGAAGAUUGCGGGUUCGAGUCCCGUAUGGGUUG [G1A U2C G6A C46U C66U A69G A70U C71U]
The “yeast fitness (ln)” value of the first is higher: -0.246 for the first, -0.339 for the second.

First: AGUCCAUUGGCGUAAUGGUAACGCGUUUCCCUCCUAAGGAGACGACUGCGGGUUCGAGUCCCGUACGGAAUG [G1A U2G G6A C27U A43C C71U]
Second: AGUCCUUUGGCGUAAUGGUAACGCGUCUCCCUCCUAAGGAGAAGAUUGCGGGUUCGAGUCCCGUAUGGAAUG [G1A U2G G6U C46U C66U C71U]
The “yeast fitness (ln)” value of the first is lower: -0.357 for the first, -0.257 for the second.

Going from AUUCCUUUGGCGUAAUGGUAACGCGUCUCCCUCCUAAGGAGAAGAUUGCGGGUUCGAGUCCCGUAAGGAGUG [G1A G6U C46U C66A A70G C71U] to AGUCCUUUGGCGUAAUGGUAACGCGUUUCCCUCCUAAGGAGAAGAUUGCGGGUUCGAGUCCCGUAAGGAACG [G1A U2G G6U C27U C46U C66A], the “yeast fitness (ln)” value falls from -0.0299 to -0.2.

First: GGUCCGUUGGCGUAAUGGUAACGCGUUUCCCUCCUAAGGAGACGAUUGCGGGUUCGAGUCCCGUAAGGAGUG [U2G C27U A43C C46U C66A A70G C71U]
Second: GUUCCGUUGGCGUAAUGGUAACGCGUCUCCCUCCUAAGGAGACGACUGCGGGUUCGAGUCCCGUAUGGAUUG [A43C C66U A70U C71U]
The “yeast fitness (ln)” value of the first is higher: -0.162 for the first, -0.358 for the second.

Going from GUUCCAUUGGCGUAAUGGUAACGCGUUUCCCUCCUAAGGAGAAGACUGCGGGUUCGAGUCCCGUAAGGAGUG [G6A C27U C66A A70G C71U] to GCUCCUUUGGCGUAAUGGUAACGCGUUUCCCUCCUAAGGAGAAGACUGCGGGUUCGAGUCCCGUAUGGAUUG [U2C G6U C27U C66U A70U C71U], the “yeast fitness (ln)” value rises from -0.364 to -0.35.

Compared with GGUCCUUUGGCGUAAUGGUAACGCGUUUCCCUCCUAAGGAGAAGAUUGCGGGUUCGAGUCCCGUAAGGGGCG [U2G G6U C27U C46U C66A A69G A70G], AGUCCGUUGGCGUAAUGGUAACGCGUUUCCCUCCUAAGGAGACGAUUGCGGGUUCGAGUCCCGUACGGAUUG [G1A U2G C27U A43C C46U A70U C71U] is higher in “yeast fitness (ln)” value: -0.214 for the first, -0.0479 for the second.

Compared with AUUCCGUUGGCGUAAUGGUAACGCGUCUCCCUCCUAAGGAGAAGAUUGCGGGUUCGAGUCCCGUAAGGGUCG [G1A C46U C66A A69G A70U], ACUCCGUUGGCGUAAUGGUAACGCGUCUCCCUCCUAAGGAGACGAUUGCGGGUUCGAGUCCCGUACGGAUUG [G1A U2C A43C C46U A70U C71U] is higher in “yeast fitness (ln)” value: -0.0801 for the first, -0.0746 for the second.

Going from GGUCCUUUGGCGUAAUGGUAACGCGUCUCCCUCCUAAGGAGAAGACUGCGGGUUCGAGUCCCGUACGGAUCG [U2G G6U A70U] to AUUCCGUUGGCGUAAUGGUAACGCGUUUCCCUCCUAAGGAGACGAUUGCGGGUUCGAGUCCCGUAUGGGAUG [G1A C27U A43C C46U C66U A69G C71U], the “yeast fitness (ln)” value falls from -0.0383 to -0.361.

Going from AGUCCUUUGGCGUAAUGGUAACGCGUCUCCCUCCUAAGGAGACGACUGCGGGUUCGAGUCCCGUACGGAAUG [G1A U2G G6U A43C C71U] to GUUCCUUUGGCGUAAUGGUAACGCGUUUCCCUCCUAAGGAGAAGAUUGCGGGUUCGAGUCCCGUAUGGGUUG [G6U C27U C46U C66U A69G A70U C71U], the “yeast fitness (ln)” value falls from -0.307 to -0.51.

First: GCUCCAUUGGCGUAAUGGUAACGCGUCUCCCUCCUAAGGAGAAGAUUGCGGGUUCGAGUCCCGUAUGGAUUG [U2C G6A C46U C66U A70U C71U]
Second: AGUCCAUUGGCGUAAUGGUAACGCGUUUCCCUCCUAAGGAGACGACUGCGGGUUCGAGUCCCGUAUGGAUUG [G1A U2G G6A C27U A43C C66U A70U C71U]
The “yeast fitness (ln)” value of the first is higher: -0.183 for the first, -0.536 for the second.

First: GGUCCGUUGGCGUAAUGGUAACGCGUUUCCCUCCUAAGGAGACGACUGCGGGUUCGAGUCCCGUAAGGAUCG [U2G C27U A43C C66A A70U]
Second: AUUCCUUUGGCGUAAUGGUAACGCGUUUCCCUCCUAAGGAGAAGACUGCGGGUUCGAGUCCCGUAAGGAACG [G1A G6U C27U C66A]
The “yeast fitness (ln)” value of the first is higher: -0.0548 for the first, -0.254 for the second.

Going from AGUCCGUUGGCGUAAUGGUAACGCGUCUCCCUCCUAAGGAGAAGACUGCGGGUUCGAGUCCCGUAAGGAAUG [G1A U2G C66A C71U] to GCUCCGUUGGCGUAAUGGUAACGCGUUUCCCUCCUAAGGAGAAGACUGCGGGUUCGAGUCCCGUACGGGUCG [U2C C27U A69G A70U], the “yeast fitness (ln)” value falls from -0.0937 to -0.175.

Going from GCUCCUUUGGCGUAAUGGUAACGCGUCUCCCUCCUAAGGAGACGAUUGCGGGUUCGAGUCCCGUAAGGGUUG [U2C G6U A43C C46U C66A A69G A70U C71U] to ACUCCGUUGGCGUAAUGGUAACGCGUUUCCCUCCUAAGGAGAAGACUGCGGGUUCGAGUCCCGUAUGGAUUG [G1A U2C C27U C66U A70U C71U], the “yeast fitness (ln)” value rises from -0.396 to -0.256.

First: GCUCCAUUGGCGUAAUGGUAACGCGUCUCCCUCCUAAGGAGACGACUGCGGGUUCGAGUCCCGUACGGAAUG [U2C G6A A43C C71U]
Second: AGUCCAUUGGCGUAAUGGUAACGCGUUUCCCUCCUAAGGAGACGACUGCGGGUUCGAGUCCCGUACGGGAUG [G1A U2G G6A C27U A43C A69G C71U]
The “yeast fitness (ln)” value of the first is higher: -0.0318 for the first, -0.673 for the second.

Going from GGUCCGUUGGCGUAAUGGUAACGCGUUUCCCUCCUAAGGAGAAGAUUGCGGGUUCGAGUCCCGUAUGGAACG [U2G C27U C46U C66U] to GUUCCUUUGGCGUAAUGGUAACGCGUCUCCCUCCUAAGGAGACGACUGCGGGUUCGAGUCCCGUAAGGGGCG [G6U A43C C66A A69G A70G], the “yeast fitness (ln)” value falls from -0.0703 to -0.373.

Going from AGUCCUUUGGCGUAAUGGUAACGCGUCUCCCUCCUAAGGAGAAGACUGCGGGUUCGAGUCCCGUAUGGGUUG [G1A U2G G6U C66U A69G A70U C71U] to GGUCCAUUGGCGUAAUGGUAACGCGUUUCCCUCCUAAGGAGACGAUUGCGGGUUCGAGUCCCGUAUGGGUUG [U2G G6A C27U A43C C46U C66U A69G A70U C71U], the “yeast fitness (ln)” value rises from -0.553 to -0.433.
